Laboratory results from ChEMBL document CHEMBL4011600, “Identification of compounds with cytotoxic activity from the leaf of the Nigerian medicinal plant, Anacardium occidentale L. (Anacardiaceae)” (Bioorg Med Chem, 2017).

Key:
HeLa [1] = test: Cytotoxicity against human HeLa cells assessed as reduction in cell viability after 48 hrs by Alamar blue staining based fluorescence assay; format: functional
Outline: (§1)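 HeLa cells seeded at 1×10^5 cells/ml in MEM with 10% FBS, 1% NEAA, 2 mM glutamine and 1% antibiotic-antimycotic, grown 24 h at 37°C under 5% CO2. Compounds then added for 48 h at concentrations up to 1.6 mM. Readings normalized to DMSO-only controls set at 100%.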

HeLa [2] = test: Cytotoxicity against human HeLa cells assessed as reduction in cell viability at 1 uM after 48 hrs by Alamar blue staining based fluorescence assay relative to control; format: functional
Outline: as §1, with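 “mM. Alamar blue applied for 3 h, plates cooled to room temperature, fluorescence read at ex 544, em 590 nm.” for “mM.”, “100%. IC50 taken from concentration-response curve fits, mean ± SEM, n=3-4.” for “100%.”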

HeLa [3] = test: Cytotoxicity against human HeLa cells assessed as reduction in cell viability at 2.5 uM after 48 hrs by Alamar blue staining based fluorescence assay relative to control; format: functional
Outline: as §1, with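 “mM. Alamar blue applied for 3 h, plates cooled to room temperature, fluorescence read at ex 544, em 590 nm.” for “mM.”, “100%. IC50 taken from concentration-response curve fits, mean ± SEM, n=3-4.” for “100%.”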

HeLa [4] = test: Cytotoxicity against human HeLa cells assessed as reduction in cell viability at 5 uM after 48 hrs by Alamar blue staining based fluorescence assay relative to control; format: functional
Outline: as §1, with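 “mM. Alamar blue applied for 3 h, plates cooled to room temperature, fluorescence read at ex 544, em 590 nm.” for “mM.”, “100%. IC50 taken from concentration-response curve fits, mean ± SEM, n=3-4.” for “100%.”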

HeLa [5] = test: Induction of morphological changes in human HeLa cells assessed as loss of cells by microscopic method; format: functional, cell-based
Outline: (§2)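 HeLa cells seeded at 1×10^5 cells/ml and grown for 24 h at 37°C under 5% CO2, then exposed to compounds for 48 h. Cell loss and rounding of the remaining cells were judged against DMSO-treated controls by inverted phase microscopy at ×10 magnification, with camera images taken after treatment.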

HeLa [6] = test: Induction of morphological changes in human HeLa cells assessed as cell rounding by microscopic method; format: functional, cell-based; outline: as §2

SMILES | Activity (HeLa [1]) | IC50 (HeLa [1]) | Activity (HeLa [2]) | Activity (HeLa [3]) | Activity (HeLa [4]) | Activity (HeLa [5]) | Activity (HeLa [6])
COC(=O)c1cc(OC)c(CCc2c(OC)cc(C(=O)OC)cc2OC)c(OC)c1 | Dose-dependent effect | 46.5 µM | – | – | – | – | –
COc1cccc2c1C(=O)c1c(O)c3c(c(O)c1C2=O)C[C@@](O)(C(=O)CO)C[C@@H]3O[C@H]1C[C@H](N)[C@H](O)[C@H](C)O1 [DOXORUBICIN] | – | 2.3 µM | 106.5% | 50.8% | 40% | – | –
C=C1C(=O)O[C@@H]2/C=C(/C)[C@H](O)C/C=C(\C)[C@@H](O)[C@H](OC(=O)/C(C)=C\C)[C@@H]12 | Dose-dependent effect | 36.2 µM | – | – | – | Dose-dependent effect | Dose-dependent effect
COC(=O)c1cc(O)c(O)c(O)c1 [GALLIC ACID METHYL ESTER] | Dose-dependent effect | 267 µM | – | – | – | – | –
